ChEMBL document CHEMBL1155317, “Design and optimisation of potent gp120-CD4 inhibitors” (Bioorg Med Chem Lett, 2009)

How the values were obtained:
[1] = system: Human immunodeficiency virus 1; test: Antiviral activity against Human immunodeficiency virus 1 NL4-3 infected HeLaP4 cells after 5 days by beta-galactosidase reporter assay; type: functional, organism-based; details: Human immunodeficiency virus 1, NL4-3, HeLaP4, 120 h
Method in brief: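 HeLa-P4 cells were premixed with NL4-3 virus and added at 10^5 cells/mL to wells containing diluted compound. Plates were incubated for 5 days at 37 °C in humidified 5% CO₂. Infection was quantified with a β-galactosidase reporter assay.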

[2] = Inhibition of HIV1 NL4-3 gp160 assessed as inhibition of interaction between gp120 and host CD4 receptor by cell-cell fusion assay; set-up: species or system Human immunodeficiency virus 1
[3] = Bioavailability in rat at 1 mg/kg; type: ADME, organism-based; details: in vivo
[4] = system: Human immunodeficiency virus 1; test: Antiviral activity against Human immunodeficiency virus 1 isolate 04-116868_VL_518.14; type: functional
Method in brief: (§1)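 Testing against these strains was contracted out and used the PhenoSense phenotypic antiviral assay.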

[5] = system: Human immunodeficiency virus 1; test: Antiviral activity against Human immunodeficiency virus 1 isolate 04-116890_VL_781.45; type: functional; method in brief: as §1
[6] = system: Human immunodeficiency virus 1; test: Antiviral activity against Human immunodeficiency virus 1 isolate 04-116880_VL_696.65; type: functional; method in brief: as §1
[7] = system: Human immunodeficiency virus 1; test: Antiviral activity against Human immunodeficiency virus 1 isolate 04-116892_VL_534.93; type: functional; method in brief: as §1
[8] = system: Human immunodeficiency virus 1; test: Antiviral activity against Human immunodeficiency virus 1 isolate 04-116885_VL_530.54; type: functional; method in brief: as §1
Rattus norvegicus [9] = test: Unbound volume of distribution in rat at 1 mg/kg, iv and 1 mg/kg, po; type: ADME, organism-based; details: in vivo
[10] = system: Human immunodeficiency virus 1; test: Antiviral activity against Human immunodeficiency virus 1 isolate 04-116879_VL_988.03; type: functional; method in brief: as §1
[11] = system: Human immunodeficiency virus 1; test: Antiviral activity against Human immunodeficiency virus 1 isolate 04-116867_VL_837.51; type: functional; method in brief: as §1
[12] = Half life in rat at 1 mg/kg, iv and 1 mg/kg, po; type: ADME, organism-based; details: in vivo
[13] = system: Human immunodeficiency virus 1; test: Antiviral activity against Human immunodeficiency virus 1 isolate 04-116881_VL_338.52; type: functional; method in brief: as §1
[14] = system: Human immunodeficiency virus 1; test: Antiviral activity against Human immunodeficiency virus 1 isolate 04-116884_VL_328.45; type: functional; method in brief: as §1
Rattus norvegicus [15] = test: Unbound clearance in rat at 1 mg/kg, iv and 1 mg/kg, po; type: ADME, organism-based; details: in vivo
[16] = system: Human immunodeficiency virus 1; test: Antiviral activity against Human immunodeficiency virus 1 isolate 04-116883_VL_432.63; type: functional; method in brief: as §1
[17] = system: Human immunodeficiency virus 1; test: Antiviral activity against Human immunodeficiency virus 1 isolate 04-116878_VL_241.32; type: functional; method in brief: as §1
[18] = system: Human immunodeficiency virus 1; test: Antiviral activity against Human immunodeficiency virus 1 isolate 04-116870_VL_181.51; type: functional; method in brief: as §1
[19] = system: Human immunodeficiency virus 1; test: Antiviral activity against Human immunodeficiency virus 1 isolate 04-116877_VL_938.28; type: functional; method in brief: as §1
[20] = system: Human immunodeficiency virus 1; test: Antiviral activity against Human immunodeficiency virus 1 isolate 04-116876_VL_969.72; type: functional; method in brief: as §1
[21] = system: Human immunodeficiency virus 1; test: Antiviral activity against Human immunodeficiency virus 1 HXB2; type: functional; method in brief: as §1
[22] = system: Human immunodeficiency virus 1; test: Antiviral activity against Human immunodeficiency virus 1 isolate 04-116874_VL_560.34; type: functional; method in brief: as §1
[23] = system: Human immunodeficiency virus 1; test: Antiviral activity against Human immunodeficiency virus 1 isolate 04-116873_VL_754.51; type: functional; method in brief: as §1
[24] = system: Human immunodeficiency virus 1; test: Antiviral activity against Human immunodeficiency virus 1 isolate 04-116886_VL_578.66; type: functional; method in brief: as §1
[25] = system: Human immunodeficiency virus 1; test: Antiviral activity against Human immunodeficiency virus 1 isolate 04-116875_VL_279.69; type: functional; method in brief: as §1
[26] = Fraction of compound absorbed in rat at 1 mg/kg, iv and 1 mg/kg, po; type: ADME, organism-based; details: in vivo, read-out: Fabs
[27] = Metabolic stability in human liver microsomes assessed as half life; type: ADME, Microsome
[28] = system: Human immunodeficiency virus 1; test: Antiviral activity against Human immunodeficiency virus 1 isolate 04-116882_VL_624.75; type: functional; method in brief: as §1
[29] = system: Human immunodeficiency virus 1; test: Antiviral activity against Human immunodeficiency virus 1 isolate 04-116869_VL_833.52; type: functional; method in brief: as §1
[30] = system: Human immunodeficiency virus 1; test: Antiviral activity against Human immunodeficiency virus 1 JRCSF; type: functional, Human immunodeficiency virus type 1 (JRCSF ISOLATE); method in brief: as §1
[31] = Clearance in rat at 1 mg/kg, iv and 1 mg/kg, po; type: ADME, organism-based; details: in vivo
[32] = system: Human immunodeficiency virus 1; test: Antiviral activity against Human immunodeficiency virus 1 isolate 04-116893_VL_193.95; type: functional; method in brief: as §1
[33] = system: Human immunodeficiency virus 1; test: Antiviral activity against Human immunodeficiency virus 1 isolate 04-116888_VL_113.66; type: functional; method in brief: as §1
[34] = system: Human immunodeficiency virus 1; test: Antiviral activity against Human immunodeficiency virus 1 isolate 04-116889_VL_440.85; type: functional; method in brief: as §1
[35] = system: Human immunodeficiency virus 1; test: Antiviral activity against Human immunodeficiency virus 1 isolate 04-116871_VL_781.69; type: functional; method in brief: as §1
[36] = system: Human immunodeficiency virus 1; test: Antiviral activity against Human immunodeficiency virus 1 isolate 04-116872_VL_186.32; type: functional; method in brief: as §1

CNC(=O)c1cc(OC)c(O[C@@H](C)C(=O)N2CCN(c3nccc4[nH]ncc34)C[C@H]2C)cn1
IC50 [1]: 6 nM
IC50 [2]: 24 nM

CC(Oc1cncc2ccccc12)C(=O)N1CCN(C(=O)c2ccccc2)C[C@H]1C (stereo partly drawn)
IC50 [2]: 9370 nM

Cc1nn(C)c2cccc(OC(C)C(=O)N3CCN(C(=O)c4ccccc4)C[C@H]3C)c12 (stereo partly drawn)
IC50 [1]: 79 nM
IC50 [2]: 15 nM

CNC(=O)c1cc(OC)c(O[C@@H](C)C(=O)N2CCN(c3nccn3CC3CC3)C[C@H]2C)cn1
IC50 [2]: 1900 nM

CC(Oc1cccc2cnccc12)C(=O)N1CCN(C(=O)c2ccccc2)C[C@H]1C (stereo partly drawn)
IC50 [1]: 492 nM
IC50 [2]: 103 nM

CC(Oc1cccc2c(=O)[nH]ccc12)C(=O)N1CCN(C(=O)c2ccccc2)C[C@H]1C (stereo partly drawn)
IC50 [1]: 1050 nM
IC50 [2]: 68 nM

CNC(=O)c1nccc2c(O[C@@H](C)C(=O)N3CCN(C(=O)c4ccccc4)C[C@H]3C)ccc(F)c12
IC50 [1]: 20 nM
IC50 [2]: 31 nM

CNC(=O)c1cc(OC)c(O[C@@H](C)C(=O)N2CCN(c3nccc4ccccc34)C[C@H]2C)cn1
bioavailability [3]: 21%
IC90 [4]: 1 nM
IC90 [5]: 144 nM
IC90 [6]: 276 nM
IC90 [7]: 199 nM
IC90 [8]: 8 nM
Vdu (Rattus norvegicus [9]): 9.4 L/kg
IC90 [10]: 8 nM
IC50 [1]: 0.12 nM
IC90 [11]: 40 nM
half-life [12]: 30 min
IC90 [13]: 201 nM
IC90 [14]: 0.8 nM
CL free (Rattus norvegicus [15]): 198 mL/min/kg
IC90 [16]: > 666 nM
IC90 [17]: 230 nM
IC90 [18]: 6 nM
IC90 [19]: 2 nM
IC90 [20]: 37 nM
IC90 [21]: 1.4 nM
IC90 [22]: 5 nM
IC90 [23]: 1.3 nM
IC90 [24]: 120 nM
IC50 [2]: 0.29 nM
IC90 [25]: 14 nM
Fa [26]: 100%
half-life [27]: 4 min
IC90 [28]: 3 nM
IC90 [29]: 24 nM
IC90 [30]: 0.3 nM
clearance [31]: 48 mL/min/kg
IC90 [32]: 23 nM
IC90 [33]: 324 nM
IC90 [34]: 5 nM
IC90 [35]: 0.5 nM
IC90 [36]: 36 nM

Cc1nc2c(OC(C)C(=O)N3CCN(C(=O)c4ccccc4)C[C@H]3C)cccc2o1 (stereo partly drawn)
IC50 [2]: 2040 nM

CNC(=O)c1cc(OC)c(O[C@@H](C)C(=O)N2CCN(c3n[nH]c4ccccc34)C[C@H]2C)cn1
IC50 [1]: 979 nM
IC50 [2]: 42 nM

CNC(=O)c1cc(OC)c(O[C@@H](C)C(=O)N2CCN(c3ncnc4[nH]cnc34)C[C@H]2C)cn1
IC50 [2]: 296 nM

CC(Oc1cccc2nccnc12)C(=O)N1CCN(C(=O)c2ccccc2)C[C@H]1C (stereo partly drawn)
IC50 [2]: 493 nM

Cc1nc2c(OC(C)C(=O)N3CCN(C(=O)c4ccccc4)C[C@H]3C)cccc2[nH]1 (stereo partly drawn)
IC50 [2]: 834 nM

CNc1nccc2c(O[C@@H](C)C(=O)N3CCN(C(=O)c4ccccc4)C[C@H]3C)cccc12
IC50 [2]: 61 nM

CNC(=O)c1cc(OC)c(O[C@@H](C)C(=O)N2CCN(c3nccc4ncccc34)C[C@H]2C)cn1
IC50 [1]: 126 nM
IC50 [2]: 29 nM

C[C@H](Oc1cccc2nc(N(C)C)ccc12)C(=O)N1CCN(C(=O)c2ccccc2)C[C@H]1C
IC50 [2]: 3200 nM
